The text below walks through data of ChEMBL document CHEMBL1157072 (Bioorg Med Chem, 2010).

Each structure is given as a SMILES string. Converted amounts (≈) assume the structure as drawn. The source made the active and inactive calls. The calls are words filed in the database; no cut-off is given here.

Series [1] concerns Staphylococcus aureus. Put plainly: Upregulation of mepB gene expression in MBX-1090-resistant Staphylococcus aureus isolate d20A1 at 50 ug/ml by RT-PCR analysis relative to wild type. The series is classed as functional.
Series [2] deals with Staphylococcus aureus. The experiment in a line: Downregulation of ribE gene expression in MBX-1090-resistant Staphylococcus aureus isolate d20A1 at 50 ug/ml by RT-PCR analysis relative to wild type. It counts as functional.
Series [3] has as its system Staphylococcus aureus. The experiment in a line: Downregulation of ribD gene expression in MBX-1090-resistant Staphylococcus aureus isolate d20A1 at 50 ug/ml by RT-PCR analysis relative to wild type. The series is classed as functional.
Series [4] has as its system Staphylococcus aureus. Put plainly: Modulation of protein A gene expression in MBX-1090-resistant Staphylococcus aureus isolate d20A1 at 50 ug/ml by RT-PCR analysis relative to wild type. It counts as functional.
For series [5], the system named is Staphylococcus aureus. Put plainly: Antibacterial activity against Staphylococcus aureus NCTC 8325 harboring genetic deletion of mepRA gene after 16 to 20 hrs by broth microdilution method. The series is classed as functional. In a few lines: (§1)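 Broth microdilution in cation-adjusted Mueller Hinton broth. Compounds were serially diluted twofold in DMSO at 50-fold final strength (2% DMSO final). The inoculum was 1 × 10^4 cells per well. Plates were incubated at 37 °C for 16–20 h, and growth was read as absorbance at 600 nm.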
(In general: Broth dilution looks for growth in wells or tubes with falling amounts of substance.)

Series [6] concerns Staphylococcus aureus. Put plainly: Antibacterial activity against Staphylococcus aureus NCTC 8325 carrying expression vector pG154 with mepA gene after 16 to 20 hrs by broth microdilution method. It counts as functional. In a few lines: as §1
Series [7] deals with Staphylococcus aureus. Put plainly: Downregulation of ribH gene expression in MBX-1090-resistant Staphylococcus aureus isolate d20A1 at 50 ug/ml by RT-PCR analysis relative to wild type. It counts as functional.
The subject of series [8] is Staphylococcus aureus. The experiment in a line: Antibacterial activity against Staphylococcus aureus NCTC 8325 after 16 to 20 hrs by broth microdilution method in presence of efflux pump inhibitor reserpine. It counts as functional. In short, it runs like this:
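Broth microdilution in cation-adjusted MHB with reserpine at 20 µg/ml final in the medium as efflux inhibitor. Twofold DMSO dilutions were made (2% DMSO final) with 1 × 10^4 cells per well. Incubation was 37 °C for 16–20 h, with growth read at 600 nm.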

Series [9] concerns Staphylococcus aureus. The experiment in a line: Antibacterial activity against Staphylococcus aureus NCTC 8325 after 16 to 20 hrs by broth microdilution method. The series is classed as functional. In short, it runs like this: as §1
Series [10] deals with Staphylococcus aureus. The experiment in a line: Antibacterial activity against Staphylococcus aureus NCTC 8325 carrying expression vector pG154 with mepA gene after 16 to 20 hrs by broth microdilution method in presence of anhydrous tetracycline. It counts as functional. In a few lines:
(§2)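 Broth microdilution in cation-adjusted MHB containing anhydrous tetracycline at 100 ng/ml final to induce the pG154 expression vector. Twofold DMSO compound dilutions were used (2% DMSO final) with 1 × 10^4 cells per well. Incubation was 37 °C for 16–20 h, and absorbance was read at 600 nm.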

The subject of series [11] is Staphylococcus aureus. The experiment in a line: Antibacterial activity against Staphylococcus aureus NCTC 8325 harboring genetic deletion of mepRA gene and carrying expression vector pG154 with mepA gene after 16 to 20 hrs by broth microdilution method. The series is classed as functional. In short, it runs like this:
as §1

Series [12] relates to Staphylococcus aureus. Put plainly: Upregulation of mepR gene expression in MBX-1090-resistant Staphylococcus aureus isolate d20A1 at 50 ug/ml by RT-PCR analysis relative to wild type. The series is classed as functional.
In series [13] the test system is Staphylococcus aureus. Put plainly: Upregulation of conventional hypothetical protein mRNA expression in MBX-1090-resistant Staphylococcus aureus isolate d20A1 at 50 ug/ml by RT-PCR analysis relative to wild type. It counts as functional.
In series [14] the test system is Staphylococcus aureus. Put plainly: Antibacterial activity against Staphylococcus aureus NCTC 8325 harboring genetic deletion of mepRA gene and carrying expression vector pG154 after 16 to 20 hrs by broth microdilution method. The series is classed as functional. In a few lines:
as §1

Series [15] concerns Staphylococcus aureus. Put plainly: Downregulation of ribA gene expression in MBX-1090-resistant Staphylococcus aureus isolate d20A1 at 50 ug/ml by RT-PCR analysis relative to wild type. The series is classed as functional.
The test system of series [16] is Staphylococcus aureus. Put plainly: microbe, parasite or virus in culture. The following applies: isolate d20A1.
Series [17] relates to Staphylococcus aureus. The experiment in a line: Antibacterial activity against Staphylococcus aureus NCTC 8325 carrying expression vector pG154 after 16 to 20 hrs by broth microdilution method in presence of anhydrous tetracycline. It counts as functional. In short, it runs like this:
as §2

Series [18] is described as follows: Selectivity ratio of MIC for MBX-1090-resistant Staphylococcus aureus isolate d20A1 to MIC for Staphylococcus aureus NCTC 8325. It counts as functional. In short, it runs like this: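 Ratio of resistant-mutant MIC to NCTC 8325 MIC. Both MICs came from broth microdilution in cation-adjusted MHB with 2% DMSO final and 1 × 10^4 cells per well, incubated at 37 °C for 16–20 h and read at 600 nm.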

Series [19] concerns Staphylococcus aureus. Put plainly: Upregulation of mepA gene expression in MBX-1090-resistant Staphylococcus aureus isolate d20A1 at 50 ug/ml by RT-PCR analysis relative to wild type. It counts as functional.
In series [20] the test system is Staphylococcus aureus. Put plainly: Antibacterial activity against Staphylococcus aureus NCTC 8325 harboring genetic deletion of mepRA gene and carrying expression vector pG154 after 16 to 20 hrs by broth microdilution method in presence of anhydrous tetracycline. The series is classed as functional. In a few lines: as §2
Series [21] has as its system Staphylococcus aureus. The experiment in a line: Antibacterial activity against Staphylococcus aureus NCTC 8325 harboring genetic deletion of mepRA gene and carrying expression vector pG154 with mepA gene after 16 to 20 hrs by broth microdilution method in presence of anhydrous tetracycline. The series is classed as functional. In a few lines: as §2
In series [22] the test system is Staphylococcus aureus. Put plainly: Antibacterial activity against Staphylococcus aureus NCTC 8325 carrying expression vector pG154 after 16 to 20 hrs by broth microdilution method. It counts as functional. In short, it runs like this:
as §1

Series [23] has as its system Staphylococcus aureus. Put plainly: Antibacterial activity against Staphylococcus aureus NCTC 8325 harboring genetic deletion of mepR gene after 16 to 20 hrs by broth microdilution method. It counts as functional. In short, it runs like this: as §1
The nature of series [24]: Dissociation constant, pKa of the compound. The series is classed as physicochemical.
The test system of series [25] is Staphylococcus aureus. Put plainly: Induction of mepR gene expression in Staphylococcus aureus NCTC 8325 at 0.125 ug/ml by RT-PCR analysis. It counts as functional, organism-based.
Series [26] relates to Staphylococcus aureus. The experiment in a line: Selectivity ratio of MIC for Staphylococcus aureus NCTC 8325 to MIC for Staphylococcus aureus NCTC 8325 in presence of efflux pump inhibitor reserpine. It counts as functional. In short, it runs like this: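 MICs by modified broth microdilution in cation-adjusted Mueller Hinton broth. Twofold dilutions were made in DMSO at 50× (2% DMSO final), with 1 × 10^4 cells per well. Growth was read as A600 after 16–20 h at 37 °C. Reserpine was added to the medium at 20 µg/ml final to inhibit efflux.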

For series [27], the system named is Staphylococcus aureus. Put plainly: Induction of mepA gene expression in Staphylococcus aureus NCTC 8325 at 0.125 ug/ml by RT-PCR analysis. It counts as functional, organism-based. In a few lines:
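S. aureus overnight culture diluted 1/200 in TSB and grown at 37 °C with shaking (250 rpm) to OD600 0.3. Triplicate 5 ml aliquots were exposed to compound or DMSO (2% final) for 3 h at 37 °C. RNA was purified and DNase-treated; 1 µg was reverse-transcribed with random hexamers, with a no-RT control. mepA signal was normalized to rho, untreated set to 1; three experiments, SD.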

The subject of series [28] is Staphylococcus aureus. Put plainly: Induction of mepR gene expression in Staphylococcus aureus NCTC 8325 at 0.5 ug/ml by RT-PCR analysis. It counts as functional, organism-based.
The subject of series [29] is Staphylococcus aureus. Put plainly: Selectivity ratio of MIC for Staphylococcus aureus NCTC 8325 harboring genetic deletion of mepRA gene and carrying expression vector pG154 with mepA gene in presence of anhydrous tetracycline to MIC for Staphylococcus aureus NCTC 8325 harboring genetic deletion of mepRA gene and carrying expression vector pG154 with mepA gene. The series is classed as functional. In a few lines:
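Ratio of the MIC with anhydrous tetracycline (100 ng/ml final, induces pG154-mepA) to the MIC without it. Both came from broth microdilution in cation-adjusted MHB with 2% DMSO and 1 × 10^4 cells per well, incubated at 37 °C for 16–20 h and read at 600 nm.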

Series [30] has as its system Staphylococcus aureus. The experiment in a line: Induction of mepA gene expression in Staphylococcus aureus NCTC 8325 at 0.5 ug/ml by RT-PCR analysis. It counts as functional, organism-based. In short, it runs like this: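 NCTC 8325 diluted 1/200 in TSB and grown at 37 °C (250 rpm) to OD600 0.3. 5 ml aliquots exposed 3 h to compound or DMSO (2% final), triplicate cultures pooled. RNA was DNase-treated and 1 µg primed with random hexamers for cDNA, with a no-RT control. mepA signal normalized to rho, untreated set to 1. Mean of three experiments ± SD.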

For `Cn1cc(NC(=O)c2cc(NC(=O)c3cc(NC=O)cn3C)cn2C)cc1C(=O)NCCC(=N)N` [STALLIMYCIN], the “fold change (FC)” value in series [1] was determined as 25.5; in series [2], 1.5; in series [3], 1.6; in series [4] it was 2; in series [7], 2.7; in series [12] it was 39.2. In addition, the “fold change (FC)” value is given as 14.2 in [13], 1.9 in series [15] and 72.6 in [19]. Moreover, the MIC in series [5] is 100 µg/mL (≈ 208 µM); in series [6], 50 µg/mL (≈ 104 µM); in series [8], 50 µg/mL; in [9], 50 µg/mL (≈ 104 µM); in series [10] it was 50 µg/mL; in series [11], 50 µg/mL (≈ 104 µM). Further, the MIC in series [14] came to 50 µg/mL (≈ 104 µM); in series [16] it was 200 µg/mL (≈ 415 µM); in series [17], 50 µg/mL; in series [20], 50 µg/mL; in [21], 50 µg/mL; in [22] it was 50 µg/mL (≈ 104 µM). Also, the MIC in series [23] was 100 µg/mL (≈ 208 µM). For the same compound, the Selectivity ratio in series [18] was determined as 4.
For orientation: pKa means the negative logarithm of the acid dissociation constant. A higher pKa goes with a group that holds its proton tightly. Regarding `c1cc2cc(-c3ccc(-c4cc5ccc(C6=NCCCN6)cc5[nH]4)cc3)[nH]c2cc1C1=NCCCN1`, the MIC in series [5] was determined as 0.5 µg/mL (≈ 1.06 µM); in [6], 0.5 µg/mL (≈ 1.06 µM); in [8], 0.125 µg/mL; in series [9], 0.5 µg/mL (≈ 1.06 µM); in series [10] it was 0.125 µg/mL; in series [11], 0.5 µg/mL (≈ 1.06 µM). Moreover, the MIC in [14] was 0.5 µg/mL (≈ 1.06 µM); in series [16], 0.5 µg/mL (≈ 1.06 µM); in [17], 0.5 µg/mL; in series [20] it was 0.5 µg/mL; in [21], 0.125 µg/mL; in [22], 0.5 µg/mL (≈ 1.06 µM). The MIC in [23] is 0.25 µg/mL (≈ 0.529 µM). In series [24], the pKa turned out to be 12.8. Moreover, the result in series [25] and in series [27] was Active. Also, the Selectivity ratio in series [26] is 4.
For `c1cc2cc(-c3ccc4cc(C5=NCCN5)[nH]c4c3)[nH]c2cc1C1=NCCN1`, the MIC stood at 0.5 µg/mL (≈ 1.36 µM) in [5]; 0.5 µg/mL (≈ 1.36 µM) in series [6]; 0.25 µg/mL in series [8]; 0.5 µg/mL (≈ 1.36 µM) in series [9]; 4 µg/mL in [10]; 0.5 µg/mL (≈ 1.36 µM) in series [11]. In addition, the MIC was found to be 0.5 µg/mL (≈ 1.36 µM) in series [14]; 2 µg/mL (≈ 5.43 µM) in [16]; 0.5 µg/mL in series [17]; 0.5 µg/mL in series [20]; 1 µg/mL in [21]; 0.5 µg/mL (≈ 1.36 µM) in series [22]. In addition, the MIC in [23] worked out at 1 µg/mL (≈ 2.71 µM). The result in series [28] and in [30] was Active. Also, the Selectivity ratio in [18] was determined as 4; in [29], 2.
